Bioassay records from PubChem BioAssay.
SUMO1 PPI mod = modulators of human SUMO1-mediated protein-protein interactions | P63165 | SUMO1 binding to a labelled peptide, TR-FRET, 1 h | inhibition, % at 20 µM | hit rate 0.33% among 360,000; in the data active means inhibition above about 37%
DNMT1 inh = inhibitors of human DNMT1 | P26358 | DNMT1 molecular beacon, Hinp1I cleavage, fluorescence | inhibition (reported as % activation of signal), % at 10 µM | hit rate 0.83% among 360,000; in the data active means inhibition above about 50%
Target sequence (P26358 504-1616 limits assumed): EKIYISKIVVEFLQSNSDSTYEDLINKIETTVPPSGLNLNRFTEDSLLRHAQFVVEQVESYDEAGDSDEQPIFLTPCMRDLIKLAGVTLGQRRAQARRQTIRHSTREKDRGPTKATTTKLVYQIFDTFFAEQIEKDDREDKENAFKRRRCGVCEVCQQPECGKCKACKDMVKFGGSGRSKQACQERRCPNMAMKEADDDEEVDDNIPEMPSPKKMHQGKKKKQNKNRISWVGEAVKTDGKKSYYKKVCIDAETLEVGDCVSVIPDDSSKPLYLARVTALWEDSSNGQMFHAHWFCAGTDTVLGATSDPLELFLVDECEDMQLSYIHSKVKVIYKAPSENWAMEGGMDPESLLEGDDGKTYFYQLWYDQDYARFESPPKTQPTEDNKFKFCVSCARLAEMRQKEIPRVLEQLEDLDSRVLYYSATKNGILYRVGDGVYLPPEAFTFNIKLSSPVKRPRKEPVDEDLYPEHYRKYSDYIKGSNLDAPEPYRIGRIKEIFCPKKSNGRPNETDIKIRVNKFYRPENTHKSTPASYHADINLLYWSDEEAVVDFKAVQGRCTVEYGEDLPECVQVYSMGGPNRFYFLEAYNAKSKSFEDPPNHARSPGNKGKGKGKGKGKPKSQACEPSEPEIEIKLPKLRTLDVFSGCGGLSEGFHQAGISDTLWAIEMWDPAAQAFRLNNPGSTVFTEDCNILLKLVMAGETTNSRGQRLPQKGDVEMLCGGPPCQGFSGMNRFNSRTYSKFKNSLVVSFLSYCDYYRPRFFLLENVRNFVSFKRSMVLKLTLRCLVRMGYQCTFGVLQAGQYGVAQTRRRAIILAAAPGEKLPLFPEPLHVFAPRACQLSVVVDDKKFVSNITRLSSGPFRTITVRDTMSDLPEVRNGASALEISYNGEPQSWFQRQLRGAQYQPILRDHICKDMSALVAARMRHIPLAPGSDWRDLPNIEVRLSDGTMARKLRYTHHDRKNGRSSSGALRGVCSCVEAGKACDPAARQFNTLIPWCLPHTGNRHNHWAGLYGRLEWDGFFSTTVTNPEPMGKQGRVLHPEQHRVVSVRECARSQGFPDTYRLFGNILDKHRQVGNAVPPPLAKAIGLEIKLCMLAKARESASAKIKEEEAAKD
GRK2 inh = human GRK2 inhibition via aptamer displacement | AID 488847 | P25098 | hit rate 0.59% among 330,000 | inhibition of aptamer binding, % at 10 µM | bead flow cytometry, FAM-aptamer displacement from GRK2;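 active means inhibition of aptamer binding above 40%, roughly 3 SD of noise, on plates passing a quality check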;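 further: median bead fluorescence of bound FAM aptamer so fluorescent compounds give negative values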
LMPTP inh = blocks human LMPTP phosphatase; recombinant LMPTP-A, OMFP fluorogenic substrate, fluorescence intensity; inhibition, % at 20 µM; hit rate 0.22% among 360,000; AID 651560;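 active means compounds that cut the enzyme signal by at least half of the control window in the single-dose screen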
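Buffer or medium: Bis-Tris pH 6.0, DTT, detergent; Assay system: LMPTP-A enzyme; Quantity: 0.625 nM enzyme; Detection: endpoint fluorescence intensity; Times: 50 min dark incubation at room temperature; Controls: substrate-only low control, DMSO enzyme-plus-substrate high control; Doses: single 20 µM dose; Read-out: percent inhibition versus substrate-only and uninhibited controls; Reagent: 400 µM OMFP.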
STEP block = STEP (human) phosphatase inhibition | P54829 | recombinant STEP, OMFP fluorogenic substrate, fluorescence | inhibition, % at 20 µM | hit rate 0.25% among 360,000;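 active means inhibition at 20 µM, scaled per plate between control wells, above about 37%, limit read from the data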
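Test system: STEP tyrosine phosphatase / Reagent: OMFP at 25 µM / Doses: 20 µM, 1% DMSO / Read-out: percent inhibition scaled to no-enzyme and uninhibited-enzyme controls, plate-pattern corrected / Detection: FITC-channel fluorescence of OMFP product / Medium: Bis-Tris buffer pH 6.0, 2.5 mM DTT, 0.005% Tween 20 / Schedule: 20 min at room temperature, dark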
Scp1 inh = blocks human Scp-1 phosphatase activity. Q9GZU7. Recombinant Scp1, phosphopeptide, malachite green phosphate absorbance. hit rate 0.88% among 340,000. inhibition, % at 20 µM;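 active means inhibition above about 50% at 20 µM, limit read from the data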
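Test system – truncated SCP-1 phosphatase (76-261aa) · Reagent – Phosphorylated 17-residue peptide substrate · Incubation – 45 min room-temperature reaction, 5 min colour, 30 min stabiliser · Detection – colorimetric phosphate reagent with accelerator and stabiliser, absorbance at 630 nm · Measure – % inhibition at 20 µM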
GRK2 CP1 = human GRK2 inhibition confirmation, cherry pick 1; shares compounds with GRK2 inh; bead-bound GRK2, FAM-aptamer displacement, flow cytometry; aptamer displacement, % at 10 µM; hit rate 4% among 2,000; AID 504451;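 active means aptamer displacement above 40%, near three times the noise of non-fluorescent compounds, on plates passing quality checks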;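 further: negative values mostly reflect intrinsic compound fluorescence rather than true enhancement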
FAM quench CP1 = aptamer fluorescence quenching in GRK2 counter-screen; 2,000 tested, under 10 active; shares compounds with GRK2 inh; Carboxyfluorescein RNA aptamer on beads, flow cytometry quenching; active compounds read low; fluorescence response (% of DMSO), % at 10 µM;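 active means compounds that quench the bead-bound fluorescent RNA probe, cutting fluorescence to under half of the solvent control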;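 further: counterscreen run without GRK2 so only probe quenching by compound is measured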
GRK2 CP2 = human GRK2 inhibition confirmation, cherry pick 2; AID 504782; inhibition of aptamer binding, % at 10 µM; shares compounds with GRK2 inh; 360 tested, under 10 active; bead-bound GRK2, FAM-aptamer displacement, flow cytometry;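 active means inhibition of aptamer binding above 40%, about triple the noise seen with nonglowing compounds, on plates passing quality control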;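 further: negative values mostly come from compounds that fluoresce themselves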
FAM quench CP2 = counter-screen for GRK2 binding hits: quenchers of fluorescent RNA aptamer; shares compounds with GRK2 inh; carboxyfluorescein RNA aptamer beads, flow cytometry quenching; active compounds read low; fluorescence response vs DMSO, % at 10 µM; 360 tested, under 10 active; AID 588494;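 active means response vs DMSO under 50%, meaning signal dropped by over half, treated as fluorescence quencher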;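 further: labelled aptamer on streptavidin beads without GRK2 as a quench counter-screen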
Large screens that a line does not name were inactive (follow-up assays come after a bar, where shown). This is a sample that favours compounds with a hit; in the whole collection about 2.1% have one here.

CCOc1cccc(CNn2cnnc2)c1OCc1ccccc1Cl	none
C/C(=N\OCc1ccccc1C#N)c1cc2ccccc2o1	GRK2 inh 47 | GRK2 CP1 inactive | FAM quench CP1 inactive
COc1ccc(S(=O)(=O)Cc2ccc(C(=O)N3CCc4ccccc4C3)o2)cc1	none
O=C(COC(=O)CNC(=O)c1ccccc1)Nc1nnc(-c2ccccc2)o1	none | GRK2 CP1 inactive | FAM quench CP1 inactive
Cc1cccc(NC(=O)CCc2nc3sc4c(c3c(=O)[nH]2)CCCC4)c1	none
CC(=O)Nc1sc(C)c(C)c1C(=O)OC(C)C	none
CC1CCC2(CC1)NC(=O)N(CC(=O)NC(=O)Nc1ccc3c(c1)OCCO3)C2=O (stereo not given)	none
Cc1c(Cc2ccccc2)[n+](=O)c2ccccc2n1[O-]	none (no result: GRK2 inh, Scp1 inh)
Cc1noc(C)c1S(=O)(=O)N(C)C[C@H]1Oc2ccc(NS(=O)(=O)c3ccc(F)cc3)cc2C(=O)N([C@H](C)CO)C[C@@H]1C	none
C=CCN1C(=O)/C(=C\C(C)=C\c2ccccc2)SC1=S	none
COc1ccccc1CNC(=O)CN(C)S(=O)(=O)c1ccc2c(c1)c(=O)n(C)c(=O)n2C	none
COc1ccc(CC(=O)NC2CC(C)(C)NC(C)(C)C2)cc1	GRK2 inh 42 | GRK2 CP1 inactive | FAM quench CP1 inactive
Cc1ccc(NC(=O)c2ccc(C(C)(C)C)cc2)cc1[N+](=O)[O-]	none
O=C(NCc1cc(C(F)(F)F)cc(C(F)(F)F)c1)C1CC(c2ccccc2C(F)(F)F)=NO1 (stereo not given)	none (no result: SUMO1 PPI mod, DNMT1 inh, GRK2 inh, LMPTP inh, STEP block)
COc1cccc(CC2(CO)CCCN(Cc3[nH]c4ccc(C)cc4c3C)C2)c1 (stereo not given)	none | GRK2 CP1 inactive | FAM quench CP1 inactive
COc1ccc(C(=O)N(c2ccc(OC)cc2)S(=O)(=O)c2cccs2)cc1	none
CCn1c(SCC(=O)N/N=C/c2ccc(C)o2)nnc1-c1ccccc1	none
Cc1ccc2c(c1)/C(=C/c1ccco1)C(=O)N2	GRK2 inh 94.0 | GRK2 CP1 inactive | FAM quench CP1 inactive
O=[N+]([O-])c1ccc(CN2[C@H](COCc3ccccc3)[C@@H](N3CCCC3)CS2(=O)=O)cc1	none (no result: GRK2 inh, Scp1 inh)
O=C(NCC1CCN(Cc2cccc(Cl)c2)CC1)C1CCCN(c2ncnc3c2nc2n3CCCCC2)C1 (stereo not given)	none | GRK2 CP1 inactive | FAM quench CP1 inactive
CC1=C(C(=O)N(C)C)CC(CC(=O)NCCCN(C)C)C(=O)N1Cc1ccccc1 (stereo not given)	none (no result: GRK2 inh, Scp1 inh)
Cc1nc(CC(=O)NNS(=O)(=O)c2cccc(Cl)c2Cl)cs1	none
Cc1ccccc1CCN(CC(=O)NCc1ccc(F)cc1)C(=O)c1csnn1	GRK2 inh 70.0 | GRK2 CP1 inactive | FAM quench CP1 inactive
CC(=O)N1CCC(C(=O)NCCOc2cccc(C)c2)CC1	GRK2 inh 65.0 | GRK2 CP1 inactive | FAM quench CP1 inactive
CC(=O)n1c(=O)c2ccccc2c(=O)n1-c1ccccc1	none | GRK2 CP1 inactive | FAM quench CP1 inactive
Cc1cc(C)n(-c2nc(NCCCO)c3c4c(sc3n2)CCCC4)n1	none | GRK2 CP1 inactive | FAM quench CP1 inactive
COc1ccccc1Nc1nc(-c2sc(N)nc2C)cs1	none
COc1ccccc1CNC(=O)C1CCCN(S(=O)(=O)c2ccc3c(c2)C(C)(C)C(=O)N3C)C1 (stereo not given)	none | GRK2 CP1 inactive | FAM quench CP1 inactive
